The record followed here is ChEMBL document CHEMBL4325839, “Design, synthesis and biological evaluations of quaternization harman analogues as potential antibacterial agents” (Eur J Med Chem, 2018).

The term MIC denotes the lowest concentration that inhibits growth of the organism. Higher therefore signals weaker potency.

Type in all cases: functional
The test system of test [1] is Escherichia coli. In words: Antibacterial activity against Escherichia coli CGMCC 1.1636 after 12 to 14 hrs by double dilution method.
Test [2] has as its system Ralstonia solanacearum. In words: Antibacterial activity against Ralstonia solanacearum CGMCC 1.12711 measured after 12 to 14 hrs by double dilution method. Summed up:
(§1)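 Broth double-dilution MIC per NCCLS. Bacteria at 1×10^6 CFU/mL in Luria-Bertani medium. Compounds dissolved in DMSO as stock, then diluted in medium to 200, 100, 50, 25, 12.5, 6.25 and 3.125 nmol/mL (DMSO <0.5%); some also tested at 256–1 µg/mL. Incubated at 37 °C for 12–14 h. MIC read as lowest concentration giving visible growth inhibition.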

Test [3] has as its system Staphylococcus aureus. Briefly: Antibacterial activity against Staphylococcus aureus CGMCC 1.8721 after 12 to 14 hrs by double dilution method.
The test system of test [4] is Bacillus subtilis. Briefly: Antibacterial activity against Bacillus subtilis 769 after 12 to 14 hrs by double dilution method.
The test system of test [5] is Bacillus cereus. Briefly: Antibacterial activity against Bacillus cereus CGMCC 1.1846 after 12 to 14 hrs by double dilution method.
The test system of test [6] is Staphylococcus aureus. Briefly: Antibacterial activity against methicillin-resistant Staphylococcus aureus ATCC 43300 after 12 to 14 hrs by double dilution method. Summed up:
as §1

The structures appear in SMILES notation. In brackets after ≈: the same amount, converted by molar mass.

Consider `COc1ccc2[nH]c3c(-c4ccc5c(c4)OCO5)[n+](Cc4ccccc4)ccc3c2c1`, for which the MIC is greater than 200 µM in test [1]; 50 µM in test [2]; 100 µM in test [3]; 50 µM in test [4]; 200 µM in test [5]; 50 µM in test [6].
Consider `COC(=O)c1ccc(-c2c3[nH]c4ccc(OC)cc4c3cc[n+]2Cc2ccccc2)cc1`, for which the MIC was greater than 200 µM in test [1]; 100 µM in test [2]; 100 µM in test [3]; 100 µM in test [4]; 200 µM in test [5]; 200 µM in test [6].
As for `COc1ccc2[nH]c3c(-c4ccccn4)nccc3c2c1`, the MIC in test [1], in test [2], in test [3], in test [4], in test [5] and in test [6] was greater than 200 µM in each case.
For `COc1ccc2[nH]c3c(-c4ccco4)nccc3c2c1`, the MIC in test [1], in test [2], in test [3], in test [4], in test [5] and in test [6] was greater than 200 µM in each case.
`Cc1ccc(C[n+]2ccc3c([nH]c4ccccc43)c2-c2ccco2)cc1`: the MIC amounted to 100 µM in test [1]; 25 µM in test [2]; 50 µM in test [3]; 25 µM in test [4]; 100 µM in test [5]; 50 µM in test [6].
In the case of `COC(=O)c1ccc(-c2nccc3c2[nH]c2ccccc23)cc1`, the MIC in test [1], in test [2], in test [3], in test [4], in test [5] and in test [6] was greater than 200 µM each time.
Consider `C[C@@H]1O[C@@H]1P(=O)(O)O` [PHOSPHOMYCIN DISODIUM], for which the MIC stood at 6.25 µM in test [1]; 50 µM in test [2]; 100 µM in test [3]; 12.5 µM in test [4]; 25 µM in test [5]; 50 µM in test [6].
With `COc1ccc2[nH]c3c(-c4ccco4)[n+](Cc4ccccc4)ccc3c2c1`, the MIC is greater than 200 µM in test [1]; 100 µM in test [2]; 100 µM in test [3]; 50 µM in test [4]; 200 µM in test [5]; 100 µM in test [6].
Turning to `COc1ccc2[nH]c3c(-c4ccco4)[n+](Cc4ccc(C)cc4)ccc3c2c1`, the MIC in test [1] stood at 100 µM; in test [2], 25 µM; in test [3], 50 µM; in test [4] it was 25 µM; in test [5], 100 µM; in test [6] it was 50 µM.
In the case of `c1ccc(C[n+]2ccc3c([nH]c4ccccc43)c2-c2ccccn2)cc1`, the MIC in test [1], in test [2], in test [3], in test [4], in test [5] and in test [6] was greater than 200 µM throughout.
As to `c1coc(-c2nccc3c2[nH]c2ccccc23)c1`, the MIC in test [1], in test [2], in test [3], in test [4], in test [5] and in test [6] was greater than 200 µM each time.
Take `c1ccc(C[n+]2ccc3c([nH]c4ccccc43)c2-c2ccco2)cc1`: the MIC in test [1] is greater than 200 µM; in test [2], 100 µM; in test [3] it was 100 µM; in test [4], 100 µM; in test [5], greater than 200 µM; in test [6], 100 µM.
In the case of `COC(=O)c1ccc(-c2c3[nH]c4ccc(OC)cc4c3cc[n+]2Cc2ccc(F)cc2)cc1`, the MIC in test [2] is 150 µM; in test [3], 100 µM; in test [4], 75 µM; in test [5] it was 200 µM; in test [6] it was 200 µM.
`COc1ccc2[nH]c3c(-c4ccccn4)[n+](Cc4ccc(C(F)(F)F)cc4)ccc3c2c1`: the MIC in test [1] is greater than 200 µM; in test [2], 100 µM; in test [3] it was 100 µM; in test [4], 100 µM; in test [5], 200 µM; in test [6], 100 µM.
Take `FC(F)(F)c1ccc(C[n+]2ccc3c([nH]c4ccccc43)c2-c2ccccn2)cc1`: the MIC in test [1] was greater than 200 µM; in test [2], 50 µM; in test [3] it was 25 µM; in test [4], 50 µM; in test [5], 100 µM; in test [6], 50 µM.
As for `c1ccc2c(c1)[nH]c1c(-c3ccc4c(c3)OCO4)nccc12`, the MIC in test [1], in test [2], in test [3], in test [4], in test [5] and in test [6] was greater than 200 µM throughout.
Take `COc1ccc2[nH]c3c(-c4ccccn4)[n+](Cc4ccccc4)ccc3c2c1`: the MIC in test [1], in test [2], in test [3], in test [4], in test [5] and in test [6] was greater than 200 µM in each case.
As to `Cc1ccc(C[n+]2ccc3c([nH]c4ccccc43)c2-c2ccccn2)cc1`, the MIC in test [1] was greater than 200 µM; in test [2], 50 µM; in test [3], 25 µM; in test [4], 100 µM; in test [5], 100 µM; in test [6], 50 µM.
In the case of `Cc1ccc(C[n+]2ccc3c([nH]c4ccccc43)c2-c2ccc3c(c2)OCO3)cc1`, the MIC was greater than 200 µM in test [1]; 50 µM in test [2]; 50 µM in test [3]; 25 µM in test [4]; 100 µM in test [5]; 50 µM in test [6].
As to `CO/N=C(\C(=O)N[C@@H]1C(=O)N2C(C(=O)O)=C(COC(C)=O)CS[C@H]12)c1csc(N)n1` [CEFOTAXIME SODIUM], the MIC was 1.56 µM in test [1]; 3.12 µM in test [2]; 1.56 µM in test [3]; 3.12 µM in test [4]; 25 µM in test [5]; 25 µM in test [6].
Take `COc1ccc2[nH]c3c(-c4ccc5c(c4)OCO5)nccc3c2c1`: the MIC was greater than 200 µM in test [1]; greater than 200 µM in test [2]; 200 µM (≈ 63.7 µg/mL) in test [3]; greater than 200 µM in test [4]; greater than 200 µM in test [5]; 200 µM (≈ 63.7 µg/mL) in test [6].
Regarding `COC(=O)c1ccc(-c2c3[nH]c4ccc(OC)cc4c3cc[n+]2Cc2ccc(C)cc2)cc1`, the MIC is greater than 200 µM in test [1]; 50 µM in test [2]; 50 µM in test [3]; 50 µM in test [4]; 50 µM in test [5]; 100 µM in test [6].
`c1ccc(-c2nccc3c2[nH]c2ccccc23)nc1`: the MIC in test [1], in test [2], in test [3], in test [4], in test [5] and in test [6] was greater than 200 µM in each case.
For `COC(=O)c1ccc(-c2c3[nH]c4ccc(OC)cc4c3cc[n+]2Cc2ccccc2Br)cc1`, the MIC in test [2] is 50 µM; in test [3] it was 75 µM; in test [4] it was 50 µM; in test [5] it was 100 µM; in test [6], 75 µM.
As for `COC(=O)c1ccc(-c2c3[nH]c4ccc(OC)cc4c3cc[n+]2Cc2ccc(F)cc2F)cc1`, the MIC is 100 µM in test [2]; 100 µM in test [3]; 100 µM in test [4]; 200 µM in test [5]; greater than 200 µM in test [6].
As for `COC(=O)c1ccc(-c2c3[nH]c4ccc(OC)cc4c3cc[n+]2Cc2cccc(F)c2)cc1`, the MIC in test [2] worked out at 150 µM; in test [3], 200 µM; in test [4] it was 75 µM; in test [5], 200 µM; in test [6], 200 µM.
For `COC(=O)c1ccc(-c2nccc3c2[nH]c2ccc(OC)cc23)cc1`, the MIC in test [1], in test [2], in test [3], in test [4], in test [5] and in test [6] was greater than 200 µM each time.
As to `COC(=O)c1ccc(-c2c3[nH]c4ccc(OC)cc4c3cc[n+]2Cc2cccc(Br)c2)cc1`, the MIC in test [2] was found to be 25 µM; in test [3], 50 µM; in test [4], 25 µM; in test [5] it was 75 µM; in test [6], 50 µM.
Regarding `COC(=O)c1ccc(-c2c3[nH]c4ccccc4c3cc[n+]2Cc2ccc(C(F)(F)F)cc2)cc1`, the MIC in test [1] came out at 200 µM; in test [2] it was 50 µM; in test [3], 50 µM; in test [4] it was 50 µM; in test [5] it was 100 µM; in test [6], 50 µM.
Take `COC(=O)c1ccc(-c2c3[nH]c4ccc(OC)cc4c3cc[n+]2Cc2ccc(Cl)cc2)cc1`: the MIC came to 37.5 µM in test [2]; 50 µM in test [3]; 50 µM in test [4]; 50 µM in test [5]; 100 µM in test [6].
Turning to `COC(=O)c1ccc(-c2c3[nH]c4ccc(OC)cc4c3cc[n+]2Cc2ccc([N+](=O)[O-])cc2)cc1`, the MIC in test [2] is 100 µM; in test [3], 100 µM; in test [4], 200 µM; in test [5], 200 µM; in test [6], 200 µM.
Consider `COC(=O)c1ccc(-c2c3[nH]c4ccc(OC)cc4c3cc[n+]2Cc2ccccc2F)cc1`, for which the MIC in test [2] came to 150 µM; in test [3], 200 µM; in test [4] it was 100 µM; in test [5], 200 µM; in test [6], 200 µM.
